Experimental data as given in ChEMBL document CHEMBL1250501, “Anti-tubercular agents. Part 5: synthesis and biological evaluation of benzothiadiazine 1,1-dioxide based congeners” (Eur J Med Chem, 2010).
Activity calls are given as the source filed them. The rule behind the calls is not given here.

How the values were obtained:
Staphylococcus aureus = assay: Antibacterial activity against Staphylococcus aureus at 100 units after 18 hrs by cup plate method; format: functional, organism-based
[1] = tested on: Staphylococcus epidermidis; assay: Antibacterial activity against Staphylococcus epidermidis at 100 units after 18 hrs by cup plate method; format: functional, organism-based
Bacillus subtilis = assay: Antibacterial activity against Bacillus subtilis at 100 units after 18 hrs by cup plate method; format: functional, organism-based
Escherichia coli = assay: Antibacterial activity against Escherichia coli at 100 units after 18 hrs by cup plate method; format: functional, organism-based
Klebsiella pneumoniae = assay: Antibacterial activity against Klebsiella pneumoniae at 100 units after 18 hrs by cup plate method; format: functional, organism-based
Pseudomonas aeruginosa = assay: Antibacterial activity against Pseudomonas aeruginosa at 100 units after 18 hrs by cup plate method; format: functional, organism-based
Candida albicans [2] = assay: Antifungal activity against Candida albicans MTCC 227 at 100 units after 48 hrs by cup plate method; format: functional
Aspergillus niger [3] = assay: Antifungal activity against Aspergillus niger at 100 units after 48 hrs by cup plate method; format: functional
Aspergillus sp. [4] = assay: Antifungal activity against Aspergillus sp. at 100 units after 48 hrs by cup plate method; format: functional
Candida albicans [5] = assay: Antifungal activity against Candida albicans MTCC 227 at 20 ug/ml after 48 hrs by cup plate method; format: functional, organism-based
Outline: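 Agar well (cup plate) diffusion on potato dextrose agar 39 g/L. Compounds dissolved in DMSO and loaded into 6 mm wells. Incubated at 28 ± 2 °C for 48 h. Inhibition zone diameter measured to the nearest millimetre, three replicates per treatment. DMSO solvent as negative control, amphotericin B as positive control.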

Aspergillus niger [6] = assay: Antifungal activity against Aspergillus niger at 20 ug/ml after 48 hrs by cup plate method; format: functional, organism-based
Outline: (§1)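 Agar well (cup plate) diffusion on potato dextrose agar 39 g/L, with compounds dissolved in DMSO. Plates were incubated at 28 ± 2 °C for 48 h and inhibition zones measured to the nearest mm. Three replicates per treatment. Amphotericin B positive control; solvent control included.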

Aspergillus sp. [7] = assay: Antifungal activity against Aspergillus sp. at 20 ug/ml after 48 hrs by cup plate method; format: functional, organism-based; outline: as §1

Molecule | diameter of the inhibition zone (DIZ) (Staphylococcus aureus) | diameter of the inhibition zone (DIZ) [1] | diameter of the inhibition zone (DIZ) (Bacillus subtilis) | diameter of the inhibition zone (DIZ) (Escherichia coli) | diameter of the inhibition zone (DIZ) (Klebsiella pneumoniae) | diameter of the inhibition zone (DIZ) (Pseudomonas aeruginosa) | inhibition zone (IZ) (Candida albicans [2]) | inhibition zone (IZ) (Aspergillus niger [3]) | inhibition zone (IZ) (Aspergillus sp. [4]) | inhibition zone (IZ) (Candida albicans [5]) | inhibition zone (IZ) (Aspergillus niger [6]) | inhibition zone (IZ) (Aspergillus sp. [7])
C[C@@H]1[C@H](O)[C@@H](C)/C=C/C=C/C=C/C=C/C=C/C=C/C=C/[C@H](O[C@@H]2O[C@H](C)[C@@H](O)[C@H](N)[C@@H]2O)C[C@@H]2O[C@](O)(C[C@@H](O)C[C@@H](O)[C@H](O)CC[C@@H](O)C[C@@H](O)CC(=O)O[C@H]1C)C[C@H](O)[C@H]2C(=O)O [AMPHOTERICIN B] | inactive | inactive | inactive | inactive | inactive | inactive | 14 mm | 23 mm | 14 mm |  |  | 
NYSTATIN |  |  |  |  |  |  |  |  |  | inactive | 26 mm | 16 mm
